From PubChem
The entries come from a sample that favours hits as a whole.
L major viab: reduces viability of Leishmania major promastigotes. resazurin fluorescence viability. inhibition, % at 10 µM. 200,000 tested, 9% active. AID 1063;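 also: promastigotes grown with compound for 44 hours at 28 °C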
DTT redox prof: compounds producing H2O2 with reducing agent – biochemical, NIH compound library profiling, artefact control for MLSCN library redox annotation, primary screen; activation, % at 10 µM; DTT-dependent redox cycling H2O2, phenol red/HRP absorbance; 100% = 100 µM peroxide control, 0% = buffer; 200,000 tested, 0.03% active;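 active = activation of at least 50% relative to the plate's high and low controls in the primary single-dose screen; inactive = activation below 50%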;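 also: compound incubated with DTT at 0.8 mM final as the reducing agent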
Diaphorase act: diaphorase activation or chemical reduction counter-screen; AID 1229; 190,000 tested, 0.005% active; Diaphorase/resazurin coupled assay, resorufin fluorescence, 16 min; stronger effect = higher value; 1 = vehicle wells, 0 = NADH-free wells; activation factor at 20 µM;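 active = diaphorase activity raised at least twofold by the compound at 20 µM; inactive = activation factor below 2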
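Material: bacterial diaphorase enzyme (C. kluyveri); amount: enzyme 0.07 U/mL final; reagent: NADH substrate 0.114 mM plus resazurin dye 0.1 mM, final; doses: single compound dose of 20 µM, 1% DMSO final; timing: 16 min enzyme reaction, ambient temperature; measured by: fluorescence of resorufin, 544 nm excitation, 590 nm emission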
Diaph inh CS: inhibits diaphorase or chemically oxidizes, flagging diaphorase assay artifacts | 190,000 tested, 0.69% active | AID 1217 | inhibition, % at 20 µM | diaphorase resazurin-to-resorufin fluorescence, NADH, 16 min; bacterial (C. kluyveri) enzyme, not human;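 active = primary screen inhibition at 20 µM above a set limit, cut at about 50% in these data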;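 also: plate controls were DMSO with full reaction for no effect and wells lacking NADH for full effect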
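System: Diaphorase enzyme from Clostridium kluyveri | Amount: Enzyme working solution with 0.14 U/mL diaphorase | Benchmarks: No-NADH positive control and DMSO neutral control | Signal: Fluorescence of resorufin formed from resazurin, Ex 544/Em 590 nm | Schedule: 16-min room-temperature incubation before reading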
G6PDH CS: inhibits Leuconostoc G6PDH, flagging false hits in G6PDH-based assays. Purified L. mesenteroides G6PDH, diaphorase/resazurin coupled fluorescence, 45 min. inhibition, % at 5 µM. 200,000 tested, 0.12% active. AID 1020
PfG6PD inh: PfG6PD (Plasmodium falciparum) enzyme inhibition; PfGluPho enzyme, NADPH resazurin-diaphorase fluorescence; 350,000 tested, 0.78% active; AID 504690; inhibition, % at 20 µM;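 active = inhibition reaching at least a set limit at 20 µM in the primary screen, cut at about 59% in these data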;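 also: 0% = DMSO wells with substrate and 100% = DMSO wells lacking glucose-6-phosphate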
* = called active by the depositor; x = no result shown. Rule as the data show it, unless noted: active = inhibition above about 50%; inactive = the rest.

SMILES | L major viab | DTT redox prof | Diaphorase act | Diaph inh CS | G6PDH CS | PfG6PD inh
Cc1occc1-c1nnc(SCC(=O)N2CCCc3ccccc32)n1Cc1ccco1 | 74.3* | -1.0 | 0.9 | 14.8 | 4.1 | -6.2
CC1=C(C(N)=O)C(c2cccnc2)n2nc(-c3cccc(Cl)c3)nc2N1 (centres undefined) | 67.4* | -0.2 | 1 | -2.6 | 1.7 | -14.2
O=C(NC1(N2CCOCC2)CC1)c1ccc(Cl)cc1 | x | x | x | x | x | -1.8
COc1ccc(OCCCC(=O)Nc2nc(-c3ccccn3)cs2)cc1 | 100.5* | -1.1 | 1.2 | -19.3 | 19.0 | 20.5
CCOc1cc(CNCCCN2CCOCC2)cc(Cl)c1OCC(=O)NC(C)(C)C | x | x | x | x | x | -4.3
CCN=c1scc(-c2cccs2)n1/N=C/c1cc(OC)ccc1O | 75.3* | 0.0 | 0.8 | 19.8 | 3.9 | 31.8
Nc1cnn(Cc2ccccc2F)c1 | 100.2* | -2.1 | 0.8 | 18.5 | 5.8 | 44.3
O=C(NCc1ccccn1)C(=O)Nc1nc(C23CC4CC(CC(C4)C2)C3)cs1 | 67.9* | -0.4 | 0.7 | 28.7 | 14.7 | -13.6
Cc1cccc(-c2nc(CSc3nc4c(c(=O)[nH]3)CCC4)c(C)o2)c1 | -1.6 | 0.5 | 0.8 | 20.3 | 16.8 | -25.1
COc1cccc(CNC(=O)c2cccc(S(=O)(=O)N3CCN(C)CC3)c2)c1 | x | x | x | x | x | 3.9
Cc1ccc2nc(-c3cccc(S(=O)(=O)N4CCCC4)c3)cn2c1 | x | x | x | x | x | 47.0
CCCCn1c(-c2ccccc2)cnc1SCC(=O)NCCc1ccc(OC)c(OC)c1 | 66.3* | 1.6 | 0.9 | 5.1 | -15.7 | 3.5
CCOc1ccccc1N1CCN(C2=C(NS(=O)(=O)c3cccs3)C(=O)c3ccccc3C2=O)CC1 | 99.4* | 0.3 | 0.6 | 43.5 | 30.7 | -8.0
CC(=O)n1cc([C@H]2C=C(C(=O)Nc3ccccc3)O[C@@H](OCc3ccc(CO)cc3)C2)c2ccccc21 | 60.0* | 0.4 | 0.7 | 34.9 | 8.2 | 12.5
OCCNCc1cc(Br)ccc1OCc1ccc(Cl)cc1Cl | 100.6* | -0.6 | 1 | -2.3 | 0.5 | 43.0
C(=N\Nc1nc(-c2ccccc2)cs1)/c1cccnc1 | 91.1* | 0.6 | 0.8 | 19.6 | -37.0 | 47.2
N#Cc1cccc(N=c2ssnc2Cl)c1 | -2.4 | -1.6 | 0.7 | 27.7 | 4.1 | 80.0*
CCOC(=O)N1CCN(c2c(NCC3CCN(Cc4cccc(C)c4)CC3)c(=O)c2=O)CC1 | -7.3 | 0.1 | 0.9 | 12.5 | -28.2 | 13.2
COc1ccc(NC(=O)CC2SC(N3CCOCC3)=NC2=O)cc1OC (centres undefined) | x | x | x | x | x | 7.0
Cc1ncc(CN2CCC(n3nccc3NC(=O)c3ccccc3)CC2)s1 | x | x | x | x | x | -5.1
COc1cccc(CN(C)CC(=O)Nc2cccc(S(N)(=O)=O)c2)c1OC | 87.9* | 5.3 | 1 | 2.8 | -1.4 | -6.8
O=Cc1ccccc1OCc1ccc2c(c1)OCO2 | x | x | x | x | x | -6.5
N/C(=N\OC(=O)CC1CCCCC1)c1cccc([N+](=O)[O-])c1 | 68.4* | 0.4 | 0.9 | 8.5 | 5.4 | 4.5
COC(=O)[C@@H]1CC[C@H](C)[C@@H](c2ccc(C)cc2)N1C(=O)c1ccc(/C=N/O[C@@H](C)c2cn([C@H](CO)Cc3ccccc3)nn2)cc1 | 53.4* | 0.8 | 0.7 | 26.5 | 19.7 | x
O=C(CN1CCCCC1)Nc1ccccc1-c1ccccc1 | 7.2 | 0.0 | 1 | 0.0 | 7.6 | -20.7
COc1ccc(NC(C)C(=O)Nc2ccc(C(C)(C)C)cc2)cc1Cl (centres undefined) | 50.5* | 0.6 | 0.8 | 22.8 | -0.5 | 23.8
Cc1onc(-c2ccccc2)c1C(=O)NNC(=O)c1ccccc1Br | x | x | x | x | x | -21.3
Cc1ccc(CNC(=O)C2CCCN(S(=O)(=O)c3ccc(F)cc3)C2)cc1 (centres undefined) | x | x | x | x | x | -4.1
CC(C)N(Cc1ccccc1)C(=O)CN1C(=O)NC2(CCCC2)C1=O | x | x | x | x | x | 2.7
